ERa SRC1 inh: blocks coactivator binding to human estrogen receptor alpha. P03372. TR-FRET ER-alpha LBD / SRC-1 peptide, estradiol-bound. inhibition, % at 25.6 µM. actives 1.7% (n = 86,000). AID 629; in the data active = inhibition above about 50%;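 also: 0% = receptor plus peptide control and 100% = peptide only without receptor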
Target sequence (P03372 whole entry, looked up, the tested form may be a part): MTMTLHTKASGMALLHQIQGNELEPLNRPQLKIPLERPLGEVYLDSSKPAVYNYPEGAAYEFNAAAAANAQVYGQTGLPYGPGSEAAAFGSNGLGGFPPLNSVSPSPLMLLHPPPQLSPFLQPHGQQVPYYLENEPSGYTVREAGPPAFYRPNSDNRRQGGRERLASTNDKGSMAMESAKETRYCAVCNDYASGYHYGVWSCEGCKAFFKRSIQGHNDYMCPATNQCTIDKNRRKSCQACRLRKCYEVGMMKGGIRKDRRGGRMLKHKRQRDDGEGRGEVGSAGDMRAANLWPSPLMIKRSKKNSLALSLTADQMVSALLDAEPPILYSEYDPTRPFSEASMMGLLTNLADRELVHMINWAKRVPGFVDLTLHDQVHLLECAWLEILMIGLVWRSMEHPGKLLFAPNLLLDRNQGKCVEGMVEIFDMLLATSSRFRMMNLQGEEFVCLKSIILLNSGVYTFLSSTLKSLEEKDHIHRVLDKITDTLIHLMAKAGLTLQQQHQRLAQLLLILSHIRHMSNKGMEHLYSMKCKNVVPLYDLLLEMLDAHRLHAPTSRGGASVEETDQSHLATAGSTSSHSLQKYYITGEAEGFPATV
ERa coact pot: enhances coactivator binding to human estrogen receptor alpha; P03372; TR-FRET ERalpha-LBD/SRC-Cy5 coactivator binding, 2 h; 100 = basal binding, no effect; coactivator binding (% of control), % at 25.6 µM; actives 1.3% (n = 86,000); in the data active = activity above about 200%;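 also: binding measured in presence of low estradiol as agonist stimulus; 0% = peptide alone without receptor and 100% = receptor with peptide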
ERb SRC1 inh: blocks coactivator binding to human estrogen receptor beta; Q92731; TR-FRET ER-beta LBD / SRC1-Cy5 peptide binding; receptor agonist-loaded with 1 µM estradiol; inhibition, % at 25.6 µM; actives 1.3% (n = 86,000);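 active = compounds whose percent inhibition of the receptor-coactivator binding signal exceeds about 50% in the single-dose screen, limit read from the data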;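 also: 0% = receptor plus peptide wells without compound and 100% = peptide-only wells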
SF-1 act: activates the human nuclear receptor SF-1; Q13285; CHO-K1 Gal4-SF-1 LBD luciferase reporter; % increase over DMSO SF-1-specific signal; activation, % at 10 µM; actives 1.9% (n = 65,000); AID 522;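 active = activation above the mean activation of all tested compounds plus 3 SD, cut at about 50% in these data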
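Material: Gal4–SF-1 LBD one-hybrid luciferase reporter in CHO-K1 cells | Amount: 4,000 cells per well | Compound dosing: 10 µM single point, 1% DMSO | Schedule: 20 h compound treatment, 37 °C | Measured by: SteadyLite luciferase luminescence | Evaluation: Percent activation versus DMSO | Control set: DMSO-treated SF-1-transfected cells as negative, DMSO-treated mock-transfected cells lacking SF-1 as background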
RORA act: RORA (human) activation; activation, % at 10 µM; actives 1.5% (n = 65,000); CHO-K1 Gal4-RORA LBD luciferase reporter, luminescence; percent increase over mock-subtracted basal signal; AID 560;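 active = activation above the mean of all tested compounds plus 3 SD, cut at about 49% in these data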;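 also: 0% = DMSO-treated RORA cells and 100% = added signal equal to DMSO minus mock-transfected cells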
PTK2B oligo ant: antagonists of human Pyk2 oligomerization; z-score (the deposit names both 25 µM and 10 µM); actives 0.83% (n = 99,000); Q14289; Q293 cells, Pyk2 FERM NanoBiT luminescence; active compounds read low; AID 1347419;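 active = Z-score of -3 or lower, scaled per plate to the spread of control and sample wells; inactive = z-score above -3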;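 also: negative z-score means lost luminescence so less FERM oligomerization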
* = called active by the depositor; x = not tested or not shown; [ ] = remark or other dose. Shown are actives, neighbours in structure and some others; about 4.8% of the full set was active somewhere.

SMILES	ERa SRC1 inh	ERa coact pot	ERb SRC1 inh	SF-1 act	RORA act	PTK2B oligo ant
Cc1ccc(-c2nc3cccnc3o2)cc1NC(=O)COc1ccc(C(C)(C)C)cc1	6	107	0	x	x	-2.9
Cc1ccccc1N(Cc1nnc2n1CCCCC2)C(=O)Nc1ccccc1	-8	113	-6	6	2	0.72
CCOC(=O)Cn1c(-c2ccccc2)nc2ccccc2c1=O	x	x	x	x	x	0.26
COC(=O)c1sc(NC(=O)CSc2nc3cccnc3n2C2CCCCC2)nc1C	72*[fluorescence artefact?]	81	61*[fluorescence artefact?]	3	-9	0.11
O=C(N1CCOCC1)N1CCN(c2ccccc2)CC1	-9	104	-12	x	x	-0.62
CCCCOC(=O)c1cc(-c2ccc(/C=N/n3cnnc3)o2)ccc1Cl	56*	132	42	x	x	-0.07
CCOc1ccc2nc(NC(=O)CN3CCC(n4nnc5cc(F)ccc54)CC3)sc2c1	5	133	10	-4	17	-3.3*
CCn1c(C(=O)NCc2cccnc2)cc2sc(Cl)cc21	x	x	x	-10	-11	-2
O=C(CCN1C(=O)c2ccccc2C1=O)Nc1ccc(F)cc1	85*[fluorescence artefact?]	118	-2	-4	9	-0.02
CCOC(=O)Cc1csc(NC(=O)CCN2C(=O)c3ccccc3C2=O)n1	2	98	97*[fluorescence artefact?]	15	3	0.36
COc1ccc(C(=O)NCC(=O)OCC(=O)c2ccc3c(c2)OCCO3)cc1	x	x	x	x	x	1
c1cnc2ccc(C(c3nnnn3C3CCCC3)N3CCN(c4nc5ccccc5s4)CC3)cc2c1 (configuration not stated)	-1	113	-1	25	-4	-1.7
CCCCc1c(C)nn(-c2nnc3c4ccccc4n(CC)c3n2)c1C	52*[fluorescence artefact?]	141	31	-12	2	-1.6
c1ccc2c(c1)OCC(c1nnc3sc(-c4cnccn4)nn13)O2 (configuration not stated)	92*[fluorescence artefact?]	52	82*[fluorescence artefact?]	-10	1	0.53
Cc1ccc(-c2cc(C(F)F)nc(NCc3cccnc3)n2)cc1	-5	107	-7	8	6	-3.6*
Cc1cccc(N=C2NC(=O)/C(=C3/C(=O)N(C)c4ccccc43)S2)c1C	61*	26	37	-9	-27	-2.8
Cn1ncc2c1ncn1nc(COc3ccc4ccccc4c3)nc21	-13	106	-15	3	10	0.92
Brc1ccc(-c2nnc(-c3cccnc3)c3conc23)cc1	69*	82	25	x	x	x
Cc1nnc(NC(=O)CSc2nc3c(c(=O)n2CCc2ccccc2)SC(C)C3)s1 (configuration not stated)	69*	83	17	-18	-6	x
CC(C(=O)NCc1cccs1)N1C(=O)c2ccccc2C1=O (configuration not stated)	6	90	-1	x	x	-0.41
Cc1cc(NC(=O)c2cn(C3CCCCC3)c(=O)c3c2c2ccccc2n3C)no1	5	200*[fluorescence artefact?]	21	-8	7	x
CN1CCN(C2=C(Cl)C(=O)N(C3CCCCC3)C2=O)CC1	-10	98	-9	22	-9	-0.29
O=C(Nc1ccc2oc(-c3cccnc3)nc2c1)c1ccco1	35	67	26	x	x	0.06
O=C(CN(c1ccc(F)cc1)S(=O)(=O)c1ccc2c(c1)OCCO2)NCc1ccccn1	-8	125	-3	-1	3	-1.1
N#CCN1CCN(CC(=O)Nc2cccc3ccccc23)CC1	-6	84	-17	x	x	0.44
SMILES	ERa SRC1 inh	ERa coact pot	ERb SRC1 inh	SF-1 act	RORA act	PTK2B oligo ant
Clc1ccc(-c2cn3cccnc3n2)cc1	5	95	0	x	x	0.37
CCOc1cccc(C(=O)Nc2cccc(-c3nnc(-c4ccccc4)o3)c2)c1	45	108	31	38	41	-3.6*
CCOc1cc(/C=C2\SC(=S)N(Nc3ccccc3)C2=O)ccc1O	x	x	x	x	x	-3.6*
CCCNS(=O)(=O)c1ccc(OCC(=O)N2CCOCC2)cc1	-24	104	-28	x	x	0.75
Cc1ccc(-n2c(C)cc(C(=O)COC(=O)C3=NNC(=O)CC3)c2C)cc1	x	x	x	x	x	-1.1
Clc1ccccc1-c1ccc(/C=N/n2cnnc2)o1	31	114	41	-1	-2	0.1
CCCCOC(=O)CSc1nc(N)c(C#N)c(-c2ccc(OCC)cc2)c1C#N	51*[fluorescence artefact?]	215*[fluorescence artefact?]	76*[fluorescence artefact?]	-4	-24	0.57
c1coc(C2Nc3cccc4cccc(c34)N2)c1	74*[fluorescence artefact?]	26	78*[fluorescence artefact?]	-17	-1	x
Cc1ccc(Cc2nc(-c3ccccn3)no2)cc1	-5	94	-2	x	x	1.3
Cn1c(-c2ccc(C=O)s2)nc2c3ccccc3c3ccccc3c21	32	364*[fluorescence artefact?]	-1	x	x	-3.6*
CCOC(=O)C1=C(O)/C(=C/c2cc(OC)c(OC)c(OC)c2)SC1=Nc1ccc(OC)cc1	x	x	x	x	x	-2
Cc1ccc(CN2C(=O)CCC2C(=O)NC(C)C)cc1 (configuration not stated)	9	124	-3	-3	-8	-0.26
Cc1ccc(F)cc1NC(=O)c1cccc2nccnc12	2	370*	-21	10	10	-0.19
Cc1cc2cc(CN(CC3CCCO3)C(=O)c3cnccn3)c(=O)[nH]c2cc1C (configuration not stated)	4	121	-9	14	12	-0.11
Cc1c(C(=O)Nc2ccc(-n3cnnn3)cc2)oc2ccccc12	76*[fluorescence artefact?]	199	65*[fluorescence artefact?]	0	22	-0.47
CSc1nc2nccc(-c3ccc(Oc4ccccc4)cc3)n2n1	8	72	1	x	x	1.1
Cc1ccc(S(=O)(=O)Cc2ccc(C(=O)O)o2)cc1	69*	25	76*	x	x	-0.23
O=c1[nH]c2cc3c(cc2cc1C(c1nnnn1Cc1ccccc1)N1CCCCCC1)OCCO3 (configuration not stated)	31	246*[fluorescence artefact?]	44	x	x	0.14
O=C(NCCc1c[nH]c2ccccc12)c1cnc2n(c1=O)CCS2	1	90	0	48	60*	x
Cc1cc(C(=O)Nc2ccccn2)cs1	x	x	x	62*	56*	-1
CC(C)(C)NC(=O)c1ccc(Sc2ccccc2)c([N+](=O)[O-])c1	x	x	x	x	x	-0.75
COCCNc1cc(C)nc2c3c(C)cc(C)nc3nn12	-4	106	0	3	14	0.17
COc1ccc2c(c1)c(=O)oc1cc3occ(C(C)(C)C)c3cc12	40	105	30	x	x	1.1
O=C(CN1CCN(C2CCCCC2)CC1)NCCC1=CCCCC1	-11	154	-10	-15	-14	1.4
CCOc1ccccc1NC(=O)Cn1nnc(-c2ccc(OCC)c(OCC)c2)n1	53*[fluorescence artefact?]	107	27	-13	-9	0.33
O=S(=O)(Nc1nccs1)c1cc(Cl)ccc1Cl	56*	51	51*	-9	-6	-0.06
CCCc1cc(C(=O)N2CCN(c3ccccc3C)CC2)cs1	3	88	-2	-8	-12	-1.2

Screening data (PubChem)
